Results on 29 molecules are retold here after ChEMBL document CHEMBL1122510, “Actinidin hydrolysis of substituted-phenyl hippurates: a quantitative structure-activity relationship and graphics comparison with hydrolysis by papain” (J Med Chem, 1984).

The nature of this series: Michaelis constant for Actinidin-catalyzed hydrolysis. It counts as ADME. A digest of the protocol:
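Actinidin purified in-house from kiwi fruit, stored as crystal suspension in 0.1 M sodium phosphate pH 6 with 20% ammonium sulfate; diluted, activated with aqueous DTE (~15 mg/mL), then diluted in 0.1 M sodium phosphate pH 6.0. Substituted-phenyl hippurate added in CH3CN to enzyme-buffer at 25 °C; initial hydrolysis rates read spectrophotometrically at ≥8 substrate concentrations.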
As for `CC(=O)Nc1cccc(OC(=O)CNC(=O)c2ccccc2)c1`, the “Log 1/Km” value came out at 3.18.

`O=C(CNC(=O)c1ccccc1)Oc1ccc(F)cc1`: the “Log 1/Km” value is reported as 2.72.

For the molecule `CC(C)(C)c1cccc(OC(=O)CNC(=O)c2ccccc2)c1`, the “Log 1/Km” value is 3.66.

With `N#Cc1ccc(OC(=O)CNC(=O)c2ccccc2)cc1`, the “Log 1/Km” value was 3.62.

For the molecule `NS(=O)(=O)c1cccc(OC(=O)CNC(=O)c2ccccc2)c1`, the “Log 1/Km” value is listed as 3.42.

Consider `Cc1ccc(OC(=O)CNC(=O)c2ccccc2)cc1`, for which the “Log 1/Km” value worked out at 2.95.

For `NC(=O)c1cccc(OC(=O)CNC(=O)c2ccccc2)c1`, the “Log 1/Km” value was 3.15.

As to `Nc1ccc(OC(=O)CNC(=O)c2ccccc2)cc1`, the “Log 1/Km” value was 2.55.

On to `O=C(CNC(=O)c1ccccc1)Oc1cccc(Cl)c1`, for which the “Log 1/Km” value came to 3.63.

Take `O=C(CNC(=O)c1ccccc1)Oc1cc(Cl)cc(Cl)c1`: the “Log 1/Km” value worked out at 3.84.

In the case of `O=C(CNC(=O)c1ccccc1)Oc1ccccc1`, the “Log 1/Km” value stood at 2.77.

On to `O=C(CNC(=O)c1ccccc1)Oc1cccc([N+](=O)[O-])c1`, for which the “Log 1/Km” value is on record as 3.53.

As to `O=C(CNC(=O)c1ccccc1)Oc1cc(Cl)c(Cl)c(Cl)c1`, the “Log 1/Km” value is recorded as 4.01.

`Cc1cc(C)cc(OC(=O)CNC(=O)c2ccccc2)c1`: the “Log 1/Km” value turned out to be 3.37.

In the case of `CC(=O)c1ccc(OC(=O)CNC(=O)c2ccccc2)cc1`, the “Log 1/Km” value came to 3.47.

`CCc1cc(C)cc(OC(=O)CNC(=O)c2ccccc2)c1`: the “Log 1/Km” value is listed as 3.52.

As to `O=C(CNC(=O)c1ccccc1)Oc1cccc(F)c1`, the “Log 1/Km” value turned out to be 3.01.

Consider `O=C(CNC(=O)c1ccccc1)Oc1cc([N+](=O)[O-])cc([N+](=O)[O-])c1`, for which the “Log 1/Km” value is on record as 3.9.

With `NS(=O)(=O)c1ccc(OC(=O)CNC(=O)c2ccccc2)cc1`, the “Log 1/Km” value was 3.22.

`O=C(CNC(=O)c1ccccc1)Oc1ccc(Cl)cc1`: the “Log 1/Km” value stood at 3.04.

`O=C(CNC(=O)c1ccccc1)Oc1cccc(C(F)(F)F)c1`: the “Log 1/Km” value is on record as 3.47.

Consider `COc1cc(OC)cc(OC(=O)CNC(=O)c2ccccc2)c1`, for which the “Log 1/Km” value was 3.6.

Regarding `O=C(CNC(=O)c1ccccc1)Oc1cccc(I)c1`, the “Log 1/Km” value is listed as 3.93.

As for `COc1ccc(OC(=O)CNC(=O)c2ccccc2)cc1`, the “Log 1/Km” value came out at 2.87.

As to `O=C(CNC(=O)c1ccccc1)Oc1ccc([N+](=O)[O-])cc1`, the “Log 1/Km” value is recorded as 3.8.

`N#Cc1cccc(OC(=O)CNC(=O)c2ccccc2)c1`: the “Log 1/Km” value was 3.08.

In the case of `Cc1cccc(OC(=O)CNC(=O)c2ccccc2)c1`, the “Log 1/Km” value was found to be 3.26.

`NC(=O)c1ccc(OC(=O)CNC(=O)c2ccccc2)cc1`: the “Log 1/Km” value is reported as 3.47.

Turning to `O=C(CNC(=O)c1ccccc1)Oc1cccc(Br)c1`, the “Log 1/Km” value was found to be 3.64.
